Data set [1] has as its system Serum TSH. Kind of data set: Levothyroxine dose for TSH suppression in thyroid cancer. It is filed as in vivo, Indian thyroid cancer patients. Summed up:
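Follow-up visits of treated thyroid cancer outpatients were evaluated prospectively, recording age, sex, weight, initial ATA risk category, serum TSH and prescribed levothyroxine. Visits with suppressed TSH were selected and dose per kg body weight calculated. Mean, median, range and lowest dose/kg were derived.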

The test system of data set [2] is Serum TSH. To be noted: ref the guidelines; cited from earlier work.
Data set [3] has as its target T1, CXCR4 receptors (Homo sapiens, UniProt P61073). It is filed as in vivo, patients.
The subject of another data set is RGD binding integrins. It is filed as in vivo, patients.
Data set [4] addresses T1, CXCR4 receptors. Also noted: species or system patients. The following applies: in vivo.

T1 sequence (P61073 whole entry): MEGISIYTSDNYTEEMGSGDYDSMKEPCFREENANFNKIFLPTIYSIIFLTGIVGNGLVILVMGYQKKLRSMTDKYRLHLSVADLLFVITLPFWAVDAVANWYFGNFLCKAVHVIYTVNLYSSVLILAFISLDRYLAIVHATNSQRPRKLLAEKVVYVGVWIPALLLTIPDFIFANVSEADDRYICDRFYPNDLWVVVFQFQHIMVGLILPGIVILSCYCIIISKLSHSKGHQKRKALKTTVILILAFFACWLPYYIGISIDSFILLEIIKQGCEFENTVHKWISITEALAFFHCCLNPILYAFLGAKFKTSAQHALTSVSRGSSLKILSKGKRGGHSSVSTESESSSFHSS

As for `N[C@@H](Cc1cc(I)c(Oc2cc(I)c(O)c(I)c2)c(I)c1)C(=O)O` [Levothyroxine], the “patients receiving more than 2ug/kg in excess TSH suppression” value in the data set on Serum TSH [1] (14 patients, TSH 0.01-0.09 mIU/L) came to 44%. Moreover, the “patients with suppressed TSH values with less than 2ug/kg dose” value in the data set with Serum TSH [1] (16 patients) was found to be 50%. In the data set with Serum TSH [1] (36 patients, 90 follow-ups with suppressed TSH, SD 0.49), this compound yielded a mean suppressive dose of 2.21 ug/kg body weight. Moreover, in the data set on Serum TSH [1] (in vivo), the maximum dose was 3.33 µg/kg and the “minimum dose required to keep the patient in suppression” value worked out at 1.29 µg/kg. In addition, the “dose required for long-term TSH suppression” value in the data set on Serum TSH [2] was 2.2-2.7 ug/kg body weight.

Take ^18F-FDG: the “increase in mean SUVmax, PD” value on CXCR4 receptors [3] (n = 3) is 9.8%. On CXCR4 receptors [3] (n = 6), the “percent decrease in mean SUVmax, VGPR” value amounted to 68.8%. Moreover, the “percent decrease in mean SUVmax, CR” value at CXCR4 receptors [3] (n = 9) was 78.6%. Besides, at CXCR4 receptors [3] (n = 12), the “percent decrease in mean SUVmax, PR” value is 43.3%. Further, in the data set with RGD binding integrins (in vivo), the overall sensitivity was 92.86% and the overall specificity is 100%. For the same compound, the “skeletal metastatic lesions seen” value in the data set on RGD binding integrins (of 23) was determined as 78.26%. Besides, the “patients positive for the disease” value in the data set on RGD binding integrins (of 30) worked out at 86.66%. For the same compound, in the data set on RGD binding integrins (of 47), the “soft tissue lesions seen” value is recorded as 100%. The lung lesions seen in the data set with RGD binding integrins (of 130) worked out at 90%. Further, the lesions with uptake with RGD binding integrins (of 200 lesions) stood at 91%. Moreover, on CXCR4 receptors [4], the “lesions with increased tracer uptake” value is given as 55 lesions.
